Measured values from ChEMBL document CHEMBL1154167, “Discovery of azetidinyl ketolides for the treatment of susceptible and multidrug resistant community-acquired respiratory tract infections” (J Med Chem, 2009).
Values after ≈ are worked out from the molar mass of the structure shown.

Tests used:
Haemophilus influenzae [1] = test: Antibacterial activity against multidrug-susceptible Haemophilus influenzae 1325 by NCCLS method; format: functional
Streptococcus pneumoniae [2] = test: Antibacterial activity against multidrug-resistant Streptococcus pneumoniae 1175 harboring mefA gene by NCCLS method; format: functional
[3] = Metabolic stability in human liver cytosol assessed as compound turnover at 1 uM in presence of aldehyde oxidase inhibitor raloxifene; format: ADME
Summary of the method: (§1)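 Human liver cytosol incubations, used as a readout of aldehyde oxidase metabolism, run with and without the AO inhibitor raloxifene.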

Streptococcus pneumoniae [4] = test: Antibacterial activity against multidrug-resistant Streptococcus pneumoniae 1095 harboring ermB gene by NCCLS method; format: functional
Streptococcus pneumoniae [5] = test: Antibacterial activity against multidrug-susceptible Streptococcus pneumoniae 1016 by NCCLS method; format: functional
Streptococcus pyogenes = test: Antibacterial activity against multidrug-resistant Streptococcus pyogenes 1079 harboring ermB gene by NCCLS method; format: functional
[6] = Metabolic stability in human liver microsomes assessed as hepatic extraction ratio at 1 uM; format: ADME, Microsome; details: read-out: ERH
Summary of the method: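 Human liver microsomes used to screen for metabolic clearance; the readout was the microsomal extraction ratio (ER).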

[7] = Metabolic stability in human liver cytosol assessed as compound turnover at 1 uM after 60 mins; format: ADME, tissue-based; details: 1 h; summary of the method: as §1
[8] = target: Voltage-gated inwardly rectifying potassium channel KCNH2 (Homo sapiens, UniProt Q12809); test: Inhibition of human ERG by patch-clamp assay
Streptococcus pneumoniae [9] = test: Antibacterial activity against multidrug-resistant Streptococcus pneumoniae 1095 harboring ermB infected in po dosed mouse respiratory tract model assessed as survival administered 18 hrs postinfection BID for 2 days measured on day 10 postinfection; format: functional; details: Streptococcus pneumoniae, 1095, po; read-out: PD50
Summary of the method: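 Murine respiratory tract infection model using S. pneumoniae 1095 (erm). Compounds were given orally. The outcome was the 50% protective dose (PD50), reported as (mg/kg)/dose.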

Haemophilus influenzae [10] = test: Antibacterial activity against multidrug-susceptible Haemophilus influenzae 1325 infected in po dosed Mongolian gerbil otitis media model assessed as reduction of bacterial infection administered 18 hrs postinfection TID for 2 days measured on day 4 postinfection; format: functional; details: Haemophilus influenzae, 1325, po
Summary of the method: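 Gerbil otitis media model infected with H. influenzae 1325; compounds given orally. Efficacy expressed as ED50 in (mg/kg)/dose.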

Voltage-gated inwardly rectifying potassium channel KCNH2, sequence (Q12809 whole entry): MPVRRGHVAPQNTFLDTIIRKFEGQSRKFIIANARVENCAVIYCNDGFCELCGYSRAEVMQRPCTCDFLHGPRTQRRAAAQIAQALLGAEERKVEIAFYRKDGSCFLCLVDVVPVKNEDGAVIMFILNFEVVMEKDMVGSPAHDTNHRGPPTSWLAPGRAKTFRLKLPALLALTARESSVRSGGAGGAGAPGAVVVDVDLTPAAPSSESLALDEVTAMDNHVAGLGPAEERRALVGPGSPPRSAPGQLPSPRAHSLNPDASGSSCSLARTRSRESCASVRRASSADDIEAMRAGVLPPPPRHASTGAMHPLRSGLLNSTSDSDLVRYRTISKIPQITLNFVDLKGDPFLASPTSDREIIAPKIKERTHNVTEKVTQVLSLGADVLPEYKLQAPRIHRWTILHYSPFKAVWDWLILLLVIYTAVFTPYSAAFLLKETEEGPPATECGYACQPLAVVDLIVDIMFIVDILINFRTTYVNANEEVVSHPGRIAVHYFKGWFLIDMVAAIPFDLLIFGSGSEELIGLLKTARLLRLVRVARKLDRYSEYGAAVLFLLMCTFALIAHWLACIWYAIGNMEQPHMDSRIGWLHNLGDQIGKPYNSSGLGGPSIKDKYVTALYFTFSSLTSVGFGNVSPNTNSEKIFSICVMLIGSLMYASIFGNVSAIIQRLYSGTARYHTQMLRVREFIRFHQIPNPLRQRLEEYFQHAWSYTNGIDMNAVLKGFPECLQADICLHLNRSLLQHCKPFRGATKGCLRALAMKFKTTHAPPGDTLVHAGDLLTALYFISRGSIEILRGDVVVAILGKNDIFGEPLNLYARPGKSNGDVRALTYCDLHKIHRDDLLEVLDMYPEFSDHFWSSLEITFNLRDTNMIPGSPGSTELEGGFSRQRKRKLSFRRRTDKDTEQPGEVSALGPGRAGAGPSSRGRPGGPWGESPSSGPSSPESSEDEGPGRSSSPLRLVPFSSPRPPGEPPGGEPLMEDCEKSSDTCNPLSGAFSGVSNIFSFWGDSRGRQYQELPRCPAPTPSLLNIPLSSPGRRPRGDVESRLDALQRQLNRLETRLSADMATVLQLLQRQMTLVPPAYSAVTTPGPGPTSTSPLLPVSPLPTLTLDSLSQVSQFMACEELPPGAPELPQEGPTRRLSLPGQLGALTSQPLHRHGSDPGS

Row | SMILES | MIC (Haemophilus influenzae [1]) | MIC (Streptococcus pneumoniae [2]) | half-life at 1 µM [3] | MIC (Streptococcus pneumoniae [4]) | MIC (Streptococcus pneumoniae [5]) | MIC (Streptococcus pyogenes) | hepatic extraction ratio at 1 µM [6] | Stability [7] | IC50 [8] | ED50 (Streptococcus pneumoniae [9]) | ED50 (Haemophilus influenzae [10])
1 | CC[C@H]1OC(=O)[C@H](C)C(=O)[C@H](C)[C@@H](O[C@@H]2O[C@H](C)C[C@H](N(C)C)[C@H]2O)[C@](C)(O)C[C@@H](C)C(=O)[C@H](C)[C@H]2N(C3CN([C@@H](C)c4ccnc5ncccc45)C3)C(=O)O[C@]12C | 16 µg/mL (≈ 19.8 µM) | 0.25 µg/mL (≈ 0.309 µM) | < 2 h | ≤ 0.06 µg/mL | ≤ 0.06 µg/mL | 16 µg/mL (≈ 19.8 µM) |  |  |  |  | 
2 | CC[C@H]1OC(=O)[C@H](C)C(=O)[C@H](C)[C@@H](O[C@@H]2O[C@H](C)C[C@H](N(C)C)[C@H]2O)[C@](C)(O)C[C@@H](C)C(=O)[C@H](C)[C@H]2N(C3CN(Cc4c(OC)cnc5ncccc45)C3)C(=O)O[C@]12C | 8 µg/mL (≈ 9.69 µM) | ≤ 0.06 µg/mL | < 2 h | ≤ 0.06 µg/mL | ≤ 0.06 µg/mL | ≤ 0.06 µg/mL | 0.8 |  |  |  | 
3 | CC[C@H]1OC(=O)[C@H](C)C(=O)[C@H](C)[C@@H](O[C@@H]2O[C@H](C)C[C@H](N(C)C)[C@H]2O)[C@](C)(O)C[C@@H](C)C(=O)[C@H](C)[C@H]2N(C3CN(Cc4cccc5nc[nH]c45)C3)C(=O)O[C@]12C | 8 µg/mL (≈ 10.2 µM) | 0.5 µg/mL (≈ 0.638 µM) | < 2 h | 0.125 µg/mL (≈ 0.159 µM) | ≤ 0.06 µg/mL | 8 µg/mL (≈ 10.2 µM) |  |  |  |  | 
4 | CC[C@H]1OC(=O)[C@H](C)C(=O)[C@H](C)[C@@H](O[C@@H]2O[C@H](C)C[C@H](N(C)C)[C@H]2O)[C@](C)(O)C[C@@H](C)C(=O)[C@H](C)[C@H]2N(C3CN(Cc4ccnc5cccnc45)C3)C(=O)O[C@]12C | 8 µg/mL (≈ 10.1 µM) | ≤ 0.06 µg/mL | < 2 h | ≤ 0.06 µg/mL | ≤ 0.06 µg/mL | 1 µg/mL (≈ 1.26 µM) | 0.7 | Stable | 196 µM |  | 
5 | CC[C@H]1OC(=O)[C@H](C)C(=O)[C@H](C)[C@@H](O[C@@H]2O[C@H](C)C[C@H](N(C)C)[C@H]2O)[C@](C)(O)C[C@@H](C)C(=O)[C@H](C)[C@H]2N(C3CN(Cc4ccnc5ncccc45)C3)C(=O)O[C@]12C | 4 µg/mL (≈ 5.03 µM) | 0.12 µg/mL (≈ 0.151 µM) | < 2 h | ≤ 0.06 µg/mL | ≤ 0.06 µg/mL | 1 µg/mL (≈ 1.26 µM) | 0.6 | Unstable | 80 µM |  | 
6 | CC[C@H]1OC(=O)[C@H](C)C(=O)[C@H](C)[C@@H](O[C@@H]2O[C@H](C)C[C@H](N(C)C)[C@H]2O)[C@](C)(O)C[C@@H](C)C(=O)[C@H](C)[C@H]2N(C3CN([C@H](C)c4ccnc5ncccc45)C3)C(=O)O[C@]12C | 4 µg/mL (≈ 4.94 µM) | 0.25 µg/mL (≈ 0.309 µM) | < 2 h | ≤ 0.06 µg/mL | ≤ 0.06 µg/mL | 1 µg/mL (≈ 1.23 µM) | 0.3 | Unstable | 43 µM | 54.5 mg/kg | 35.6 mg/kg
7 | CC[C@H]1OC(=O)[C@H](C)C(=O)[C@H](C)[C@@H](O[C@@H]2O[C@H](C)C[C@H](N(C)C)[C@H]2O)[C@](C)(O)C[C@@H](C)C(=O)[C@H](C)[C@H]2N(C3CN(Cc4c(O)cnc5ncccc45)C3)C(=O)O[C@]12C | 4 µg/mL (≈ 4.93 µM) | ≤ 0.06 µg/mL | < 2 h | ≤ 0.06 µg/mL | ≤ 0.06 µg/mL | 0.25 µg/mL (≈ 0.308 µM) | < 0.3 | Unstable | 140 µM |  | 
8 | CC[C@H]1OC(=O)[C@H](C)C(=O)[C@H](C)[C@@H](O[C@@H]2O[C@H](C)C[C@H](N(C)C)[C@H]2O)[C@](C)(O)C[C@@H](C)C(=O)[C@H](C)[C@H]2N(C3CN(Cc4c(O)cnc5cccnc45)C3)C(=O)O[C@]12C | 4 µg/mL (≈ 4.93 µM) | ≤ 0.06 µg/mL | < 2 h | ≤ 0.06 µg/mL | ≤ 0.06 µg/mL | 0.5 µg/mL (≈ 0.616 µM) | < 0.3 | Stable | 67 µM | 26.8 mg/kg | 53.6 mg/kg
9 | CC[C@H]1OC(=O)[C@H](C)[C@@H](O[C@H]2C[C@@](C)(OC)[C@@H](O)[C@H](C)O2)[C@H](C)[C@@H](O[C@@H]2O[C@H](C)C[C@H](N(C)C)[C@H]2O)[C@](C)(OC)C[C@@H](C)C(=O)[C@H](C)[C@@H](O)[C@]1(C)O [CLARITHROMYCIN] | 16 µg/mL (≈ 21.4 µM) | 16 µg/mL (≈ 21.4 µM) | < 2 h | > 64 µg/mL | ≤ 0.06 µg/mL | > 64 µg/mL |  |  |  | > 100 mg/kg | > 100 mg/kg
10 | CC[C@H]1OC(=O)[C@H](C)C(=O)[C@H](C)[C@@H](O[C@@H]2O[C@H](C)C[C@H](N(C)C)[C@H]2O)[C@](C)(OC)C[C@@H](C)C(=O)[C@H](C)[C@H]2N(CCCCn3cnc(-c4cccnc4)c3)C(=O)O[C@]12C [TELITHROMYCIN] | 4 µg/mL (≈ 4.93 µM) | ≤ 0.06 µg/mL | < 2 h | ≤ 0.06 µg/mL | ≤ 0.06 µg/mL | 32 µg/mL (≈ 39.4 µM) | 0.7 | Stable | 40 µM | 31.2 mg/kg | 37.5 mg/kg
